One molecule from ChEMBL document CHEMBL5661979, “Pharmacological inhibition of BMK1 suppresses tumor growth through promyelocytic leukemia protein” (Cancer Cell, 2010) can be followed below.

The target of series [1] is Dual specificity mitogen-activated protein kinase kinase 4 (Homo sapiens, UniProt P45985). The series is described as follows: Inhibition of MAP2K4 in human HeLa cells lysate pre incubated for 15 mins followed by ATP acyl phosphate probe addition and measured after 10 mins by LC-MS/MS analysis. The series is classed as subcellular.
Chain of Dual specificity mitogen-activated protein kinase kinase 4 (P45985 whole entry): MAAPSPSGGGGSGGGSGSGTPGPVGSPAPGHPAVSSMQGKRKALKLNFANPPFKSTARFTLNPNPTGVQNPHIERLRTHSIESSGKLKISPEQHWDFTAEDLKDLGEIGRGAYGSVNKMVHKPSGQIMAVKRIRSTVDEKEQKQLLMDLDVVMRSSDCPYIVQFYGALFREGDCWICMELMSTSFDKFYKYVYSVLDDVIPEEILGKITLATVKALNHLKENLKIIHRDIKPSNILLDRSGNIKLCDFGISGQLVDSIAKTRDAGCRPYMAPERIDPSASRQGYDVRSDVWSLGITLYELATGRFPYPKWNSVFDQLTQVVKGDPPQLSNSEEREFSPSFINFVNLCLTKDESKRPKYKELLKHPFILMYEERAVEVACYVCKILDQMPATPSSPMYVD
For series [2], the target named is Glycogen synthase kinase-3 alpha (Homo sapiens, UniProt P49840). The series is described as follows: Inhibition of GSK3A in human HeLa cells lysate at 2 uM pre incubated for 15 mins followed by ATP acyl phosphate probe addition and measured after 10 mins by LC-MS/MS analysis relative to control. The settings on record: time 25.0 min. The series is classed as subcellular.
Chain of Glycogen synthase kinase-3 alpha (P49840 2-483 limits assumed): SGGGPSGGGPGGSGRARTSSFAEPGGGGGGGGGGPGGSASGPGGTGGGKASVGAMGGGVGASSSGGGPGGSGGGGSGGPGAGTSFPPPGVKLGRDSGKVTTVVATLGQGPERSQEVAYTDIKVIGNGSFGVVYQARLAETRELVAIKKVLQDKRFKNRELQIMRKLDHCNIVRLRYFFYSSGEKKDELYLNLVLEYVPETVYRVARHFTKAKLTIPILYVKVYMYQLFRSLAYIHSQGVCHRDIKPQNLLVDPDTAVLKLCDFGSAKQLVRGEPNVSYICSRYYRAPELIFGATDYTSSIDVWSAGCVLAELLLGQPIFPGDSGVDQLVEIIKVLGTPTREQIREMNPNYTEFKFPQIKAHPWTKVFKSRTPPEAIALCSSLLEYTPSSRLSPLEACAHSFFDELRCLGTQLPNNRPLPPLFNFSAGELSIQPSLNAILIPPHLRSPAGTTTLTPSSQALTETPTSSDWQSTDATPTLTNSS

Series [3] addresses Dual specificity mitogen-activated protein kinase kinase 3 (Homo sapiens, UniProt P46734). The series can be described thus: Inhibition of MAP2K3 in human HeLa cells lysate pre incubated for 15 mins followed by ADP acyl phosphate probe addition and measured after 10 mins by LC-MS/MS analysis. The series is classed as subcellular.
Series [4] addresses Serine-protein kinase ATM (Homo sapiens, UniProt Q13315). The series can be described thus: Inhibition of ATM in human HeLa cells lysate at 2 uM pre incubated for 15 mins followed by ADP acyl phosphate probe addition and measured after 10 mins by LC-MS/MS analysis relative to control. The series is classed as subcellular. The conditions noted are these: time 25.0 min. In outline:
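KiNativ-type profiling in HeLa lysate (5 mg/mL total protein). Lysate preincubated 15 min with inhibitor at 50, 10, 2, 0.8 or 0 μM, then ATP or ADP acylphosphate probe added (5 μM final) for 10 min. Reaction stopped with urea and analysed by targeted MS, using up to four fragment ions per kinase peptide-probe conjugate. % inhibition calculated against untreated lysate. Duplicate reactions.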

The target in a further series is Insulin receptor (Homo sapiens, UniProt P06213). The series is described as follows: Inhibition of INSR in human HeLa cells lysate pre incubated for 15 mins followed by ADP acyl phosphate probe addition and measured after 10 mins by LC-MS/MS analysis. The series is classed as subcellular.
Chain of Insulin receptor (P06213 28-758 limits assumed): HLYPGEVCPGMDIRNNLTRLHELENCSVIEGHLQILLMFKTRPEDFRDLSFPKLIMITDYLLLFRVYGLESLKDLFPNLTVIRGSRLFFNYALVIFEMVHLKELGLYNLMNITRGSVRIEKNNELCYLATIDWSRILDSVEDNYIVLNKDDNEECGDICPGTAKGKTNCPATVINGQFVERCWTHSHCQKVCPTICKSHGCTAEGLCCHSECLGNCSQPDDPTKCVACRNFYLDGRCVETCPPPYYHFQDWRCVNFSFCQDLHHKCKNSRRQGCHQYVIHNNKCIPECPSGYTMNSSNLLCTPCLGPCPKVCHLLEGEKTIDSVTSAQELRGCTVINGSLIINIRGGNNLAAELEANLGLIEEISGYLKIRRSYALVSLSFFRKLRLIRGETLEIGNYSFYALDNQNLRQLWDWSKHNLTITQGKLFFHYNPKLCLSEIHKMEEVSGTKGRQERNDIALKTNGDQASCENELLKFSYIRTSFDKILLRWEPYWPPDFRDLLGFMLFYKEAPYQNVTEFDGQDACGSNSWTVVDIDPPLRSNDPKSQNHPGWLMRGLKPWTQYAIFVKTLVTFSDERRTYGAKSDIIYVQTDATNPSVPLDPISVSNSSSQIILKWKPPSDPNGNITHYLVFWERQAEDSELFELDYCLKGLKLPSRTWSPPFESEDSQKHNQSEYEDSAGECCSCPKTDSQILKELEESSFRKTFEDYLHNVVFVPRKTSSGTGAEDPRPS
Chain of Insulin receptor (P06213 763-1382 limits assumed): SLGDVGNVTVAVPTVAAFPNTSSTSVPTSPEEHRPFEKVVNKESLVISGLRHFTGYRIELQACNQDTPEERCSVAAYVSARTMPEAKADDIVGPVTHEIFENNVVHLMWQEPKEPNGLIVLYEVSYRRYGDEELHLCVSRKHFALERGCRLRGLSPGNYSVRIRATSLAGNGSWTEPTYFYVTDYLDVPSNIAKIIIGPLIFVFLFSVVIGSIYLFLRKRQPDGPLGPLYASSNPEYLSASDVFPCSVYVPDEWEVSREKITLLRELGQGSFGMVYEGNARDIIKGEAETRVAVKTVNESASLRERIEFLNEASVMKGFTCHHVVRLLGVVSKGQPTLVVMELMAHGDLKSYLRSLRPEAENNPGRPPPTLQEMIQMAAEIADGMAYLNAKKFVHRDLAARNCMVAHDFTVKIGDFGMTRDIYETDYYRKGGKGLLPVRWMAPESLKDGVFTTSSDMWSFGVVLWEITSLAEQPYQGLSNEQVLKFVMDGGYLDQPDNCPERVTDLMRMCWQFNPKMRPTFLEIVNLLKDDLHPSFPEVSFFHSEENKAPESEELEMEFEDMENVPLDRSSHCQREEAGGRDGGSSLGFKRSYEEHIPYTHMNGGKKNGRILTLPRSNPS
The target of series [5] is Dual specificity mitogen-activated protein kinase kinase 1 (Homo sapiens, UniProt Q02750). The series is described as follows: Inhibition of MAP2K1 in human HeLa cells lysate at 50 uM pre incubated for 15 mins followed by ATP acyl phosphate probe addition and measured after 10 mins by LC-MS/MS analysis relative to control. The settings on record: time 25.0 min. The series is classed as subcellular.
Chain of Dual specificity mitogen-activated protein kinase kinase 1 (Q02750 whole entry): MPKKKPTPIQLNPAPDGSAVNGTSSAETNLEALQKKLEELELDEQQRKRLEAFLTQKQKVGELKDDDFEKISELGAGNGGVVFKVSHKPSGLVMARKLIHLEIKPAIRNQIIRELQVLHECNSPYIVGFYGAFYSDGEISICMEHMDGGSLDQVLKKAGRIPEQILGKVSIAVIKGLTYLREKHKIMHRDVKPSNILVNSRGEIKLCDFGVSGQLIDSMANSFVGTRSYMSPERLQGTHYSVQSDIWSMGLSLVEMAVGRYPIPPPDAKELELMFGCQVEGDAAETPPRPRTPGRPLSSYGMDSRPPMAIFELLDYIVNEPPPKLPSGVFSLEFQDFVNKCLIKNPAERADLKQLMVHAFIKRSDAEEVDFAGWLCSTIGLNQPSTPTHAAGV

In series [6] the target is Ribosomal protein S6 kinase alpha-3 (Homo sapiens, UniProt P51812). The series can be described thus: Inhibition of RSK2 domain 1 in human HeLa cells lysate at 2 uM pre incubated for 15 mins followed by ADP acyl phosphate probe addition and measured after 10 mins by LC-MS/MS analysis relative to control. The series is classed as subcellular. The conditions noted are these: time 25.0 min.

In series [7] the target is Cyclin-dependent kinase 8/19 (Homo sapiens, UniProt P49336+Q9BWU1). The series is described as follows: Inhibition of CDK8/CDK11 in human HeLa cells lysate at 50 uM pre incubated for 15 mins followed by ATP acyl phosphate probe addition and measured after 10 mins by LC-MS/MS analysis relative to control. The series is classed as subcellular. The settings on record: time 25.0 min. In outline:
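KiNativ profiling in HeLa lysate (5 mg/mL total protein). Lysate incubated 15 min with inhibitor at 50, 10, 2, 0.8 or 0 μM. ATP or ADP acylphosphate probe then added (5 μM final) and reacted 10 min. Reaction stopped with urea and analysed by targeted MS, using up to four fragment ions per kinase peptide-probe conjugate. % inhibition taken against untreated lysate. Run in duplicate.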

Series [8] can be described thus: Clearance in Sprague-Dawley rat at 1 mg/kg, iv measured up to 8 hrs by LC-MS/MS analysis. The series is classed as ADME, organism-based. The settings on record: in vivo. In outline:
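Sprague-Dawley rats given one intravenous dose or one oral dose of 2 mg/kg. Plasma drug concentrations were followed over time, with samples taken out to 8 hr after dosing. PK parameters (clearance, volume of distribution, half-life, oral bioavailability, Cmax) were calculated from these concentration–time data.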

Series [9] in a line: Inhibition of MST4/YSK1 in human HeLa cells lysate at 10 uM pre incubated for 15 mins followed by ADP acyl phosphate probe addition and measured after 10 mins by LC-MS/MS analysis relative to control. The settings on record: 25 min, condition cancer.
Series [10] deals with Phosphatidylinositol 3-kinase catalytic subunit type 3 (Homo sapiens, UniProt Q8NEB9). The series can be described thus: Inhibition of PIK3C3 in human HeLa cells lysate at 50 uM pre incubated for 15 mins followed by ATP acyl phosphate probe addition and measured after 10 mins by LC-MS/MS analysis relative to control. The series is classed as subcellular. The settings on record: time 25.0 min.
Chain of Phosphatidylinositol 3-kinase catalytic subunit type 3 (Q8NEB9 whole entry): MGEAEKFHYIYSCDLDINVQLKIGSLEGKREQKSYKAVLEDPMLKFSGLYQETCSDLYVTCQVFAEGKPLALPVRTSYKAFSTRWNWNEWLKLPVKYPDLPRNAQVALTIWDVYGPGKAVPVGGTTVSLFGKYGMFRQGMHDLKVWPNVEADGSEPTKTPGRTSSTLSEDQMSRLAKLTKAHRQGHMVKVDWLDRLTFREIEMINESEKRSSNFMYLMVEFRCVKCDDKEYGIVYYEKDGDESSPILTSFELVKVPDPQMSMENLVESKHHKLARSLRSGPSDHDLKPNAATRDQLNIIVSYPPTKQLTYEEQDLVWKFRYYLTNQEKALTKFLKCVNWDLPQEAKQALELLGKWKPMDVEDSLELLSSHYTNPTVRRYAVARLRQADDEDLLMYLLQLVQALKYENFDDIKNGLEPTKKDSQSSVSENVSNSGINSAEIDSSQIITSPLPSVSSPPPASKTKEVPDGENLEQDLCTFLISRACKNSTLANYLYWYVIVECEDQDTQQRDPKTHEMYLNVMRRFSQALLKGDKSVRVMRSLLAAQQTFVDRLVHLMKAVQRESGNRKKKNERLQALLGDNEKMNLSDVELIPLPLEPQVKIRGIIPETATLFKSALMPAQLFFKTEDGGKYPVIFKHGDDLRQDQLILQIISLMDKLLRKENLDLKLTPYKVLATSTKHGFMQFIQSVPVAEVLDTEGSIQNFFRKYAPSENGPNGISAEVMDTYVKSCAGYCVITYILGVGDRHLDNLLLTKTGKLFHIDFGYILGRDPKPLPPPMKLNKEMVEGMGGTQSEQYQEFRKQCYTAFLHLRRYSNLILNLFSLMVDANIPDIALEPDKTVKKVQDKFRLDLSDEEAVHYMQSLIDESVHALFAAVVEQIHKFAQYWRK

The nature of series [11]: Plasma concentration in C57Bl/6 mouse at 50 mg/kg, ip administered for 1 day and measured 8 hr post last dose by LC-MS/MS analysis. The series is classed as ADME, organism-based.
Series [12] in a line: Inhibition of HGK/MINK/TNIK in human HeLa cells lysate at 2 uM pre incubated for 15 mins followed by ADP acyl phosphate probe addition and measured after 10 mins by LC-MS/MS analysis relative to control. The conditions noted are these: 25 min, condition cancer.
Series [13] addresses Ephrin type-B receptor 4 (Homo sapiens) (UniProt P54760). The series can be described thus: Inhibition of EphB4 in human HeLa cells lysate at 10 uM pre incubated for 15 mins followed by ATP acyl phosphate probe addition and measured after 10 mins by LC-MS/MS analysis relative to control. The series is classed as subcellular. The conditions noted are these: time 25.0 min.
Series [14] addresses Serine/threonine-protein kinase tousled-like 2 (Homo sapiens, UniProt Q86UE8). The series can be described thus: Inhibition of TLK2 in human HeLa cells lysate at 10 uM pre incubated for 15 mins followed by ADP acyl phosphate probe addition and measured after 10 mins by LC-MS/MS analysis relative to control. The series is classed as subcellular. The settings on record: time 25.0 min.

For series [15], the target named is T1, Phosphatidylinositol 5-phosphate 4-kinase type-2 alpha (Homo sapiens) (UniProt P48426).
T1 sequence (whole entry): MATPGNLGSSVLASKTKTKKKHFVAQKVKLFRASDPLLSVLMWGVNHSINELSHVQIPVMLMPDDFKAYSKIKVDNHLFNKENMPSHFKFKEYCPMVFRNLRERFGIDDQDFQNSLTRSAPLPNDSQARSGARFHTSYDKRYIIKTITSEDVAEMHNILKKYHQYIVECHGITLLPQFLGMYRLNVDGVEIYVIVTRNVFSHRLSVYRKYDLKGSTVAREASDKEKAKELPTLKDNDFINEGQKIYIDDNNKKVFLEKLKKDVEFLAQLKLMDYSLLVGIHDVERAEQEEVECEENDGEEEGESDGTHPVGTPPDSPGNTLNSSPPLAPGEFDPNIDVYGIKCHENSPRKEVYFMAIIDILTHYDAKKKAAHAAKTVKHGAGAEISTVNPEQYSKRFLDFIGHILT
The series can be described thus: Inhibition of PIP5K2A LIP1 site in human HeLa cells lysate at 10 uM pre incubated for 15 mins followed by ADP acyl phosphate probe addition and measured after 10 mins by LC-MS/MS analysis relative to control. The series is classed as subcellular. The settings on record: time 25.0 min.

Series [16] deals with Dual specificity mitogen-activated protein kinase kinase; MEK1/2 (Homo sapiens, UniProt P36507+Q02750). The series can be described thus: Inhibition of MAP2K1/MAP2K2 in human HeLa cells lysate at 2 uM pre incubated for 15 mins followed by ATP acyl phosphate probe addition and measured after 10 mins by LC-MS/MS analysis relative to control. The settings on record: time 25.0 min. The series is classed as subcellular.

The target in a further series is Scaffold protein ILK (Homo sapiens, UniProt Q13418). The series can be described thus: Inhibition of ILK in human HeLa cells lysate pre incubated for 15 mins followed by ATP acyl phosphate probe addition and measured after 10 mins by LC-MS/MS analysis. The series is classed as subcellular.
Series [17] is described as follows: Inhibition of CK1g1/g2/g3 in human HeLa cells lysate at 2 uM pre incubated for 15 mins followed by ADP acyl phosphate probe addition and measured after 10 mins by LC-MS/MS analysis relative to control. The settings on record: 25 min, condition cancer.

Chain of Ephrin type-B receptor 4 (Homo sapiens) (P54760 whole entry): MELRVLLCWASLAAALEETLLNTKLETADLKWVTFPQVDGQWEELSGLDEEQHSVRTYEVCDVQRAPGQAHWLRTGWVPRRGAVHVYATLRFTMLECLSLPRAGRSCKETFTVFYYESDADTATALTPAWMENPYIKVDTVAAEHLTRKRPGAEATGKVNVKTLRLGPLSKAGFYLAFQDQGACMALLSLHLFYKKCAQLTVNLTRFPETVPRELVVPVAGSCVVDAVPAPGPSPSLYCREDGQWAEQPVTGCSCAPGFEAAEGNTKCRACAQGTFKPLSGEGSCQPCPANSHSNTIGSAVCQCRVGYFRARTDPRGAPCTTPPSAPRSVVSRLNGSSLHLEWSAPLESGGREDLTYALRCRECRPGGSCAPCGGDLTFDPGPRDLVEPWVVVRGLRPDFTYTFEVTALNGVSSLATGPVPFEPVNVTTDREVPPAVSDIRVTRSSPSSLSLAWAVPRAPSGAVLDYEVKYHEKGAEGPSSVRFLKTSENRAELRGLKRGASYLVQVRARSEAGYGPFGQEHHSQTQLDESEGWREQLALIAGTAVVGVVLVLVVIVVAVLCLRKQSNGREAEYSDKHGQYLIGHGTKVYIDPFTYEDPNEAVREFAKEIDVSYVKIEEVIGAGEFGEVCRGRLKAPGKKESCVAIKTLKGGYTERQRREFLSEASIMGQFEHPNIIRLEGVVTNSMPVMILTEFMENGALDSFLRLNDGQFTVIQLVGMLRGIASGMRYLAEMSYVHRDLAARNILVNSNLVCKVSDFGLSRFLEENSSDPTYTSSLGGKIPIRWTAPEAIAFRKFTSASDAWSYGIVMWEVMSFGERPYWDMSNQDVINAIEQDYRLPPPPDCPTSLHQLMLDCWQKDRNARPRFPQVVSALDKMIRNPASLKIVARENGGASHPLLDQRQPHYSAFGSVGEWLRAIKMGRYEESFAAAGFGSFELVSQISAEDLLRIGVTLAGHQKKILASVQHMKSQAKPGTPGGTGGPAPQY
Chain of Dual specificity mitogen-activated protein kinase kinase 3 (P46734 whole entry): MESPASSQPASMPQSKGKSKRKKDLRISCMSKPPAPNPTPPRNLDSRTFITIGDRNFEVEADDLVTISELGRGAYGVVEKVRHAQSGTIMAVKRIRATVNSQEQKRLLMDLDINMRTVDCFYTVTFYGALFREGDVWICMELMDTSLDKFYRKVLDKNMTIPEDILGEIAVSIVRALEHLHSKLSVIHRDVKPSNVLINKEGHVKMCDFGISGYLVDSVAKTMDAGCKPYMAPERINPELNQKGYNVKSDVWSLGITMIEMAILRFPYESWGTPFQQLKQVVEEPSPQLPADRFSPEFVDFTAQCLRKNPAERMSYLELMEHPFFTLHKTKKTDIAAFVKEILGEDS

Broadly, the IC50 is the concentration that gives 50% inhibition. The low end stands for higher potency, the high end for lower potency. As usually defined, the inhibition is the change of the read-out against control, counted positive when it falls. In general, clearance refers to the rate of elimination divided by the concentration. Regarding `CCOc1cc(N2CCC(O)CC2)ccc1Nc1ncc2c(n1)N(C)c1ccccc1C(=O)N2C`, the IC50 (in series [1]; in series [3]; on Insulin receptor; against Scaffold protein ILK) was over 50 µM each time. In addition, the inhibition is -5.5% in [2]; 2.3% in series [4]; -7.3% in [5]; 4.9% in series [6]; 7.7% in [7]; 19.3% in series [10]. The inhibition in series [13] was -7.1%; in series [14], 0.4%; in series [15], 5%; in [16], 0.6%. Moreover, the clearance in series [8] stood at 26 mL/min/kg. In addition, the inhibition at 10 µM in series [9] stood at 7.9%. Moreover, the concentration at 24 h in series [11] is 10.2 µM. Besides, the inhibition at 2 µM in [12] worked out at 8.7%; in series [17] it was 61.7%.
